Test results taken from ChEMBL document CHEMBL4480374, “Methoxy substituted 2-benzylidene-1-indanone derivatives as A1 and/or A2A AR antagonists for the potential treatment of neurological conditions” (Medchemcomm, 2019).

Legend:
Adenosine receptor A2a [1] = molecular target: T1, Adenosine receptor A2a (Rattus norvegicus, UniProt P30543); test: Displacement of [3H]NECA from adenosine A2A receptor in rat striatal membranes by radioligand competition assay; assay type: cell membranes, Striatum, Membrane
Rattus norvegicus = organism: Rattus norvegicus; test: Selectivity index, ratio of Ki for adenosine A1 receptor in rat brain membranes to Ki for adenosine A2A receptor in rat striatal membranes; assay type: cell membranes
Method in brief: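 Selectivity index calculated as the ratio A1 Ki / A2A Ki. […] A2A Ki measured by [3H]NECA (4 nM, with CPA) competition in rat striatal membranes. Ki values are triplicate means.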

Adenosine receptor A1 [2] = molecular target: T2, Adenosine receptor A1 (Rattus norvegicus, UniProt P25099); test: Displacement of [3H]DPCPX from adenosine A1 receptor in rat brain membranes by radioligand competition assay; assay type: cell membranes
T2 sequence (P25099 whole entry): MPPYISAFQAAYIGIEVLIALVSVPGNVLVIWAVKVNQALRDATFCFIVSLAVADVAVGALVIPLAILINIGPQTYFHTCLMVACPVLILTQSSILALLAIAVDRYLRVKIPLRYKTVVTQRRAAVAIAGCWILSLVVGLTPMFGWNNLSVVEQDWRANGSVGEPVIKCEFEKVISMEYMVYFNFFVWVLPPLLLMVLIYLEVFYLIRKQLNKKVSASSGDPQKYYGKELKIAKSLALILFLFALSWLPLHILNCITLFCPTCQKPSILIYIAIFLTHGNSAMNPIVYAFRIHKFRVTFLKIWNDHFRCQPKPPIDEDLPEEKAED

[3] = molecular target: T3, Adenosine receptor A1 (Rattus norvegicus) (UniProt P25099); test: Displacement of [3H]DPCPX from adenosine A1 receptor in rat brain membranes at 100 uM by radioligand competition assay relative to control; assay type: cell membranes
T3 sequence (whole entry): T2 sequence (P25099 whole entry)
Method in brief: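 Percentage displacement of radioligand recorded at the maximum tested concentration, 100 μM. Nonspecific binding defined with 100 μM CPA.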

[4] = molecular target: Adenosine receptor A2a (Rattus norvegicus) (UniProt P30543); test: Displacement of [3H]NECA from adenosine A2A receptor in rat striatal membranes at 100 uM by radioligand competition assay relative to control; assay type: cell membranes; details: Striatum, Membrane
Method in brief: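 Rat striatal membranes, [3H]NECA at 4 nM (Kd = 15.3 nM) with CPA added to minimise A1 binding. Percentage radioligand displacement recorded at the highest tested concentration, 100 μM. Nonspecific binding defined with 100 μM CPA.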

Adenosine receptor A1 [5] = molecular target: T2, Adenosine receptor A1; test: Displacement of [3H]DPCPX from adenosine A1 receptor in rat brain membranes in presence of GTP by radioligand competition assay; assay type: cell membranes
[6] = molecular target: T3, Adenosine receptor A1 (Rattus norvegicus); test: Selectivity index, ratio of Ki for adenosine A1 receptor in rat brain membranes in presence of GTP to Ki for adenosine A1 receptor in rat brain membranes in absence of GTP; assay type: cell membranes
Method in brief: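 Both determined by [3H]DPCPX (0.1 nM) competition in rat whole brain membranes, nonspecific binding by 10 μM unlabelled DPCPX. A shift of about 1 is taken as antagonism.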

Adenosine receptor A2a [7] = molecular target: T1, Adenosine receptor A2a; test: Antagonist activity at rat adenosine A2A receptor
Method in brief: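 Competition binding at A2A in rat striatal membranes with [3H]NECA (4 nM; Kd = 15.3 nM), with CPA present to limit [3H]NECA binding to A1. Nonspecific binding defined with 100 μM CPA (final). Ki derived from IC50 of sigmoidal dose-response curves of specific binding vs log concentration. Triplicate incubations, mean ± SEM.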

Adenosine receptor A1 [8] = molecular target: T2, Adenosine receptor A1; test: Antagonist activity at rat adenosine A1 receptor

Adenosine receptor A2a (Rattus norvegicus), sequence (P30543 whole entry): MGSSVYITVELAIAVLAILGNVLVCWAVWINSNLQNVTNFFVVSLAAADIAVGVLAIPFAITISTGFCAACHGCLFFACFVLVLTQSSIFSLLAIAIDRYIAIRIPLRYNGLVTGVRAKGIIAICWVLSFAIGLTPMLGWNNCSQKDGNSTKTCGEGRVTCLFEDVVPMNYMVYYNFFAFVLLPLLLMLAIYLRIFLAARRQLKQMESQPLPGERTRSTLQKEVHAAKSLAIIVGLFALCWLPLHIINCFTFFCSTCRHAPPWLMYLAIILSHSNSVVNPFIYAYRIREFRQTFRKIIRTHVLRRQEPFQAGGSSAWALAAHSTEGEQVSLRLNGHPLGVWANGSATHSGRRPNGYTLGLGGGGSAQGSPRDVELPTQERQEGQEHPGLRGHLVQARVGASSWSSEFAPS
T1 sequence (P30543 whole entry): as above

SMILES | Ki (Adenosine receptor A2a [1]) [µM] | Ratio Ki (Rattus norvegicus) | Ki (Adenosine receptor A1 [2]) [µM] | inhibition [3] [%] | inhibition [4] [%] | Ki (Adenosine receptor A1 [5]) [nM] | Ratio Ki [6] | Ki (Adenosine receptor A2a [7]) [µM] | Ki (Adenosine receptor A1 [8]) [µM]
COc1cc(OC)c(OC)cc1/C=C1\Cc2c(OC)cccc2C1=O | > 100 | – | > 100 | 46 | 29 | – | – | – | –
COc1cccc2c1C/C(=C\c1ccc(N(C)C)cc1)C2=O | > 100 | – | > 100 | 52 | 23 | – | – | – | –
OC[C@H]1O[C@@H](n2cnc3c(NC4CCCC4)ncnc32)[C@H](O)[C@@H]1O [N6-CYCLOPENTYLADENOSINE] | 0.163 | – | – | – | – | – | – | – | –
COc1cc2c(cc1OC)C(=O)/C(=C/c1ccc(O)c(O)c1)C2 | 18 | 0.2 | 4.29 | – | – | – | – | – | –
CN(C)c1ccc(/C=C2\Cc3ccccc3C2=O)cc1 | > 100 | – | > 100 | 51 | 65 | – | – | – | –
O=C1/C(=C/c2ccc(O)c(O)c2)Cc2cc3c(cc21)OCO3 | 1.07 | – | > 100 | 70 | – | – | – | – | –
O=C1/C(=C/c2ccc(O)cc2)Oc2cc(O)ccc21 | – | – | – | – | – | – | – | > 100 | –
COc1ccc2c(c1)C/C(=C\c1ccc(N(C)C)cc1)C2=O | > 100 | – | > 100 | 64 | 47 | – | – | – | –
COc1cccc2c1CCC2=O | > 100 | – | > 100 | 78 | 72 | – | – | – | –
O=C1/C(=C/c2ccc(O)c(O)c2)Oc2c1ccc(O)c2O | – | – | – | – | – | – | – | 9.35 | 3.47

Second part, the molecule after the results:

Ki (Adenosine receptor A2a [1]) [µM] | Ratio Ki (Rattus norvegicus) | Ki (Adenosine receptor A1 [2]) [µM] | inhibition [3] [%] | inhibition [4] [%] | Ki (Adenosine receptor A1 [5]) [nM] | Ratio Ki [6] | Ki (Adenosine receptor A2a [7]) [µM] | Ki (Adenosine receptor A1 [8]) [µM] | SMILES
6.32 | 0.5 | 3.28 | – | – | – | – | – | – | COc1ccc2c(c1)C/C(=C\c1ccc(O)c(O)c1)C2=O
0.903 | 0.5 | 0.435 | – | – | 339 | 0.9 | – | – | O=C1/C(=C/c2ccc(O)c(O)c2)Cc2c(O)cccc21
> 100 | – | 1.65 | – | 62 | – | – | – | – | COc1cccc2c1C/C(=C\c1ccccc1)C2=O
> 100 | – | > 100 | 42 | 82 | – | – | – | – | COc1ccc2c(c1)C/C(=C\c1ccccc1)C2=O
0.078 | 0.5 | 0.042 | – | – | – | – | – | – | COc1cccc2c1C/C(=C\c1ccc(O)c(O)c1)C2=O
> 100 | – | > 100 | 31 | 65 | – | – | – | – | COc1cccc2c1C/C(=C\c1ccc(O)cc1)C2=O
5.46 | – | 1.62 | – | – | – | – | – | – | O=C1/C(=C/c2cccc(O)c2)CCc2c(O)cccc21
0.097 | 0.4 | 0.041 | – | – | 60 | 1.46 | – | – | COc1cccc2c1C/C(=C\c1cccc(O)c1)C2=O
